Source: PubChem
Hits are enriched below; roughly 3.7% of the tested compounds scored in any of these assays.
MC4R antagonist = blocks human MC4R cAMP signaling. P32245. MC4R-expressing cells, MTII-stimulated cAMP, LANCE TR-FRET. inhibition, % at 6.5 µM. 360,000 compounds, 0.48% hits;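 active = inhibition above its plate's cutoff, the mean of tested wells on that plate plus 3 SD, cut at about 29% in these data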
Target sequence (P32245 whole entry, looked up): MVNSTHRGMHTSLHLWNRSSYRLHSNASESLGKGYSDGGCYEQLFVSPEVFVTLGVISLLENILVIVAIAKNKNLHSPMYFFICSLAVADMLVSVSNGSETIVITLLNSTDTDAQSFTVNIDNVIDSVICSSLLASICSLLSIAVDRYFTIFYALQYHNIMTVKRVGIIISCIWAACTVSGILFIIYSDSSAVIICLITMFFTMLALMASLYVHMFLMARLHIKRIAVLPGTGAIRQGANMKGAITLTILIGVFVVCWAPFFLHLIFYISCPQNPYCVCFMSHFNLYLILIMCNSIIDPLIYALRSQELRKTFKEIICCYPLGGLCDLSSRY
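Assay system: U2OS cells stably expressing human melanocortin 4 receptor (MC4R) / Dosing: 6.5 µM / Timing: compound 30 min, challenge 1 h, detection 1 h / Measured by: Eu-cAMP/anti-cAMP TR-FRET, emission 671 nm / Replicates: singlicate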
MC4R barr agon = human MC4R agonism via beta-arrestin | U2OS MC4R beta-arrestin complementation, luminescence; percent of melanotan II response, DMSO zero | activation, % at 8.9 µM | 360,000 compounds, 0.98% hits | AID 540308;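 active = activation above a per-plate cutoff, the mean activation of sample wells on that plate plus 3 SD, cut at about 8% in these data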
Myeloid diff 2 = compounds promoting myeloid differentiation; ER-HoxA9 myeloid progenitors, lysozyme-GFP differentiation, flow cytometry; 360,000 compounds, 1% hits; calls only at 10 µM;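 active = normalized GFP-positive differentiation at or above the plate's own cutoff, the solvent-only control mean plus 3 SD; inconclusive = no clear call, values can overlap the other calls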;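 note: cells exposed to compound for four days before flow analysis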
EBI2 block = antagonists of human EBI2 receptor. inhibition, % at 5 µM. AID 651636. EBI2 beta-arrestin recruitment, luminescence, 7a,25-OHC stimulated. P32249. 360,000 compounds, 0.81% hits; in the data active = inhibition above about 38%;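 note: enzyme fragment complementation signal reports receptor beta-arrestin coupling in cells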
Granule exo inh = lytic granule exocytosis inhibition; 360,000 compounds, 0.66% hits; TALL-104 LAMP-1 surface exposure, flow cytometry; cells stimulated with thapsigargin and PMA; inhibition, % at 10 µM;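 active = inhibition above about 55%, limit read from the data; inconclusive = no clear call, values can overlap the other calls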
EBI2 conf = confirmation of human EBI2 receptor antagonists; shares compounds with EBI2 block; EBI2 beta-arrestin luminescence, 7a,25-OHC antagonism; inhibition, % at 5 µM; 2,400 compounds, 29% hits; AID 651997;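 active = inhibition of at least 50%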
EBI2 agonist = activates EBI2, counter-screen for EBI2 antagonists | shares compounds with EBI2 block | 2,400 tested, under 10 active | EBI2-expressing cells, agonist mode, luminescence, 60 min; 0% vehicle, 100% 7α,25-dihydroxycholesterol control | activation, % at 5 µM;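 active = activation of at least 50%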
bGal cs = inhibits E. coli beta-galactosidase, counter-screen for EBI2 antagonists; 2,400 compounds, 1% hits; inhibition, % at 5 µM; purified beta-galactosidase, luminescent Galacton Star, 15 min; shares compounds with EBI2 block;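 active = replicate-average signal at least 3 plate SD below neutral wells, shown as high inhibition, flagging enzyme-inhibiting false positives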;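 note: higher means stronger loss of beta-gal luminescence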
Large screens that a line does not name were inactive (follow-up assays come after a bar, where shown).

O=C(c1ccc2c(c1)OCO2)N1CCN(S(=O)(=O)c2ccc(Br)cc2Cl)CC1	EBI2 block 52 | EBI2 conf inactive | EBI2 agonist inactive | bGal cs inactive
CCOc1ccc(NC(=S)Nc2ccc(OC(F)(F)F)cc2)cc1	EBI2 block 76 | EBI2 conf 53 | EBI2 agonist inactive | bGal cs inactive
O=C(COC(=O)c1cc(S(=O)(=O)N2CCCCC2)ccc1N1CCOCC1)c1ccccc1Cl	EBI2 block 48 | EBI2 conf 65 | EBI2 agonist inactive | bGal cs inactive
Cn1c(C(=O)N[C@@H](C(=O)O)c2ccccc2)cc2cc(F)ccc21	none
COc1ccc(C(=O)c2[nH]c(N)c(C(=O)NCCc3c[nH]c4ccccc34)c2-c2c(F)cccc2Cl)cc1	none (no result: MC4R antagonist, MC4R barr agon)
CCc1nc2ccc(C(=O)NCCOc3ccc(OC)cc3)cn2c1N(CC)CCOC	EBI2 block 45 | EBI2 conf inactive | EBI2 agonist inactive | bGal cs inactive
CCN1CCN(C(=O)/C=C/c2ccc(C(C)C)cc2)CC1	EBI2 block 93 | EBI2 conf 87 | EBI2 agonist inactive | bGal cs inactive
COCCN1C(=O)c2cc(C(=O)Nc3ccc(C)c(F)c3)ccc2C1Nc1ccc(C)c(F)c1 (stereo not given)	EBI2 block 86 | EBI2 conf 65 | EBI2 agonist inactive | bGal cs inactive
Cc1cccc(N2CCN(C(=O)Cc3ccc(Br)cc3)CC2)c1C	EBI2 block 47 | EBI2 conf inactive | EBI2 agonist inactive | bGal cs inactive
CCOC(=O)CCC(=O)NNC(=O)COc1ccc(C(C)C)cc1Br	none
CCn1c(SCc2ccccc2Cl)nc2nc3c(cc2c1=O)CCCC3	EBI2 block 57 | EBI2 conf inactive | EBI2 agonist inactive | bGal cs inactive
COC(=O)/C=C1/SC(=Nc2ccc(C)cc2C)NC1=O	EBI2 block 71.7 | EBI2 conf 72.5 | EBI2 agonist inactive | bGal cs inactive
Cc1ccc(/C=C/C(=O)O)cc1S(=O)(=O)NC1CCS(=O)(=O)C1 (stereo not given)	none
CCc1ccc(-c2n[nH]nc2C2=CC(=O)C[C@H](c3ccc(F)cc3)C2)cc1	EBI2 block 54 | EBI2 conf inactive | EBI2 agonist inactive | bGal cs inactive
COc1cccc(NC(=O)NC(C)C2CC3CCC2C3)c1 (stereo not given)	none
Cc1cccc(C)c1NC(=O)C(c1ccnc2ccccc12)n1c(=O)c(-c2ccccc2)nc2ccccc21 (stereo not given)	none (no result: MC4R antagonist, MC4R barr agon)
CC1CN(C(=O)CCC(=O)NC2CCCCC2)c2ccccc2S1 (stereo not given)	none
COc1cc(OC)cc(-c2c(Sc3ccccc3)c3cc(-c4cnc(OC)nc4)ccc3n2C)c1	EBI2 block 65 (no result: MC4R antagonist, MC4R barr agon) | EBI2 conf inactive | EBI2 agonist inactive | bGal cs inactive
CCOC(=O)[C@]12CCCC=C1N(Cc1ccco1)C(=O)[C@H](CC(=O)NCC1CCCCC1)C2	none (no result: MC4R antagonist, MC4R barr agon)
COc1ccc(-n2c(Cc3cccn3C)nnc2SCC(=O)NCc2ccccc2Cl)cc1	EBI2 block 56 | EBI2 conf inactive | EBI2 agonist inactive | bGal cs inactive
O=C(Nc1ccccc1)Nc1nc(-c2ccccc2)cs1	none
Cc1ccc(-n2c(Cc3cccn3C)nnc2SCC(=O)NCc2ccc3c(c2)OCO3)cc1	EBI2 block 45 | EBI2 conf inactive | EBI2 agonist inactive | bGal cs inactive
COc1ccc([C@H]2CC(=O)C=C(c3cccc4c3sc3ccccc34)C2)cc1OC	EBI2 block 59 | EBI2 conf inactive | EBI2 agonist inactive | bGal cs inactive
CCOC(=O)c1c(NC(C)=O)sc2c(OCCN(CC)CC)c(Br)ccc12	none
COC(=O)CNc1n[nH]c(=S)[nH]c1=O	none
CN1CCC(Oc2ccc(Sc3ccccc3)cc2)CC1	none
Cc1ccccc1CC(=O)Nc1ccc2c(c1)c(=O)n(C)n2-c1cccs1	none
COc1ccc(CNC(=O)/C=C/[C@H]2O[C@@H](n3ccc(=O)[nH]c3=O)[C@H](O)[C@@H]2O)cc1	none (no result: MC4R antagonist, MC4R barr agon)
O=C(Cc1ccccc1[N+](=O)[O-])NCC1(c2cccc3c2OCO3)OCCO1	none
CC(=O)N1CCc2cc(S(=O)(=O)NC(Cc3ccccc3)C(=O)O)ccc21 (stereo not given)	none
CNC(=O)c1ccc(-c2sc3nc(N4CCOCC4)c4c(c3c2N)CC(C)(C)OC4)o1	none
COc1ccc(NS(=O)(=O)c2ccc3c(c2)NC(=O)CO3)c(OC)c1	none
CC(C)NC(=O)Nc1nnc([C@H]2C[C@H](O)[C@@H](CO)O2)s1	none
COc1ccccc1N1CCN(C(=O)COc2ccc(C)cc2Br)CC1	EBI2 block 50.3 | EBI2 conf inactive | EBI2 agonist inactive | bGal cs inactive
C=CCn1cc(/C=C/c2cc[n+](C)cc2)c2ccccc21	Myeloid diff 2 inconclusive
NC(=O)COc1ccc(/C=N\NC(=O)c2ccc(-c3ccccc3)cc2)cc1	none
Cc1ccc(NC(=O)/C(=C\c2cccc(Br)c2)NC(=O)c2ccco2)cc1	none
COc1ccc(-c2cc3nc(-c4ccccc4)cc(N4CCN(C(C)=O)CC4)n3n2)cc1	EBI2 block 46 | EBI2 conf inactive | EBI2 agonist inactive | bGal cs inactive
O=C(CCn1c(=O)c2cccn2c2cccnc21)N1CCN(c2cccc(Cl)c2)CC1	Myeloid diff 2 inconclusive
CC(C(=O)NCCS(=O)(=O)c1ccc(Br)cc1)S(=O)(=O)c1ccc(Cl)cc1 (stereo not given)	none
Cc1cc(C(=O)C(C)OC(=O)c2cnccn2)c(C)n1-c1ccccc1 (stereo not given)	none
CCOc1ccc(NCc2nnc(SCC(=O)Nc3nc(-c4ccccc4)cs3)n2-c2ccccc2)cc1	EBI2 block 46 | EBI2 conf inactive | EBI2 agonist inactive | bGal cs inactive
Cc1ccc(/C=C/C(=O)N2CCCC(C)C2)cc1 (stereo not given)	EBI2 block 67 | EBI2 conf inactive | EBI2 agonist inactive | bGal cs inactive
O=C(c1cc(-c2ccc(F)cc2)no1)N1CCN(Cc2ccc3c(c2)OCO3)CC1	EBI2 block 76 | EBI2 conf inactive | EBI2 agonist inactive | bGal cs inactive
CCOc1cc(N2CCOCC2)c(OCC)cc1NC(=O)CSc1ccccc1C(=O)O	none
COc1ccc([C@H]2CC(=O)C=C(/C=C/c3ccc(C(F)(F)F)cc3)C2)cc1	EBI2 block 65 | EBI2 conf inactive | EBI2 agonist inactive | bGal cs inactive
N#Cc1ccc(OCC(=O)N2CCN(S(=O)(=O)c3ccc(Cl)s3)CC2)cc1	EBI2 block 81.2 | EBI2 conf inactive | EBI2 agonist inactive | bGal cs inactive
